Measurements reported in ChEMBL document CHEMBL1144242, “Synthesis and antituberculosis activity of 5-methyl/trifluoromethoxy-1H-indole-2,3-dione 3-thiosemicarbazone derivatives” (Bioorg Med Chem, 2008).
Converted amounts (≈) assume the structure as drawn.

Test system: Mycobacterium tuberculosis
Test: Antitubercular activity against Mycobacterium tuberculosis H37Rv after 4 days by microplate alamar blue assay
Type: functional
Settings: 96 h
How it was run: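 M. tuberculosis H37Rv (ATCC 27294) in BACTEC 12B medium by MABA; 10 twofold dilutions, usually 100 to 0.19 µg/mL; final titer as printed; 37 °C, Alamar Blue added from day 4 once control wells turned pink, read 24 h later (ex 530/em 590 nm). MIC: lowest concentration giving 90% fluorescence reduction vs controls, taken as IC90 from dose-response curve fit.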

Row | Compound | IC90 [µg/mL]
1 | Cc1ccc2c(c1)/C(=N/NC(=S)Nc1ccccc1Br)C(=O)N2C | > 100
2 | O=C1Nc2ccc(OC(F)(F)F)cc2/C1=N/NC(=S)Nc1ccc(Br)cc1 | 1.53 (≈ 3.33 µM)
3 | O=C1/C(=N\NC(=S)Nc2ccc(Br)cc2)c2cc(OC(F)(F)F)ccc2N1CN1CCOCC1 | 3.03 (≈ 5.43 µM)
4 | O=C1/C(=N\NC(=S)Nc2ccc(F)cc2)c2cc(OC(F)(F)F)ccc2N1CN1CCOCC1 | 3.06 (≈ 6.15 µM)
5 | Cc1ccc2c(c1)/C(=N/NC(=S)Nc1ccc([N+](=O)[O-])cc1)C(=O)N2C | > 100
6 | CN1C(=O)/C(=N\NC(=S)Nc2ccccc2)c2cc(OC(F)(F)F)ccc21 | > 100
7 | CCCCNC(=S)N/N=C1\C(=O)N(C)c2ccc(C)cc21 | > 100
8 | COc1ccc(NC(=S)N/N=C2\C(=O)Nc3ccc(OC(F)(F)F)cc32)cc1 | > 100
9 | CCCCNC(=S)N/N=C1\C(=O)Nc2ccc(C)cc21 | 0.911 (≈ 3.14 µM)
10 | O=C1Nc2ccc(OC(F)(F)F)cc2/C1=N/NC(=S)Nc1ccccc1 | > 100
11 | Cc1ccc2c(c1)/C(=N/NC(=S)Nc1ccc(Cl)cc1)C(=O)N2 | 3.57 (≈ 10.3 µM)
12 | C=CCNC(=S)N/N=C1\C(=O)Nc2ccc(OC(F)(F)F)cc21 | > 100
13 | Cc1ccc2c(c1)/C(=N/NC(=S)Nc1ccccc1Br)C(=O)N2 | > 100
14 | O=C1/C(=N\NC(=S)NC2CCCCC2)c2cc(OC(F)(F)F)ccc2N1CN1CCOCC1 | 5.69 (≈ 11.7 µM)
15 | COc1ccc(NC(=S)N/N=C2\C(=O)N(CN3CCOCC3)c3ccc(OC(F)(F)F)cc32)cc1 | > 100
16 | Cc1ccc2c(c1)/C(=N/NC(=S)Nc1ccc(F)cc1)C(=O)N2 | 1.59 (≈ 4.83 µM)
17 | Cc1ccc(NC(=S)N/N=C2\C(=O)N(C)c3ccc(OC(F)(F)F)cc32)cc1 | > 100
18 | Cc1ccc2c(c1)/C(=N/NC(=S)Nc1ccccc1)C(=O)N2 | 1.43 (≈ 4.62 µM)
19 | CN1C(=O)/C(=N\NC(=S)Nc2ccc(Cl)cc2)c2cc(OC(F)(F)F)ccc21 | > 100
20 | O=C1Nc2ccc(OC(F)(F)F)cc2/C1=N/NC(=S)Nc1ccc(Cl)cc1 | 1.52 (≈ 3.67 µM)
21 | Cc1ccc(NC(=S)N/N=C2\C(=O)Nc3ccc(C)cc32)cc1 | > 100
22 | Cc1ccc2c(c1)/C(=N/NC(=S)Nc1ccc(Cl)cc1)C(=O)N2C | > 100

Row | Compound | IC90 [µg/mL]
23 | CN1C(=O)/C(=N\NC(=S)NC2CCCCC2)c2cc(OC(F)(F)F)ccc21 | > 100
24 | CN1C(=O)/C(=N\NC(=S)Nc2ccc(F)cc2)c2cc(OC(F)(F)F)ccc21 | > 100
25 | Cc1ccc2c(c1)/C(=N/NC(=S)NCc1ccccc1)C(=O)N2C | > 100
26 | C=CCNC(=S)N/N=C1\C(=O)N(CN2CCOCC2)c2ccc(OC(F)(F)F)cc21 | > 100
27 | CCCCNC(=S)N/N=C1\C(=O)N(C)c2ccc(OC(F)(F)F)cc21 | > 100
28 | O=C1/C(=N\NC(=S)Nc2ccc(Cl)cc2)c2cc(OC(F)(F)F)ccc2N1CN1CCOCC1 | 3.04 (≈ 5.92 µM)
29 | CN1C(=O)/C(=N\NC(=S)Nc2ccc([N+](=O)[O-])cc2)c2cc(OC(F)(F)F)ccc21 | > 100
30 | O=C1Nc2ccc(OC(F)(F)F)cc2/C1=N/NC(=S)NC1CCCCC1 | > 100
31 | CNC(=S)N/N=C1\C(=O)N(C)c2ccc(OC(F)(F)F)cc21 | > 100
32 | Cc1ccc2c(c1)/C(=N/NC(=S)Nc1ccc([N+](=O)[O-])cc1)C(=O)N2 | > 100
33 | CCNC(=S)N/N=C1\C(=O)Nc2ccc(OC(F)(F)F)cc21 | > 100
34 | CCCCNC(=S)N/N=C1\C(=O)Nc2ccc(OC(F)(F)F)cc21 | > 100
35 | O=C1Nc2ccc(OC(F)(F)F)cc2/C1=N/NC(=S)Nc1ccc(F)cc1 | 1.55 (≈ 3.88 µM)
36 | CN1C(=O)/C(=N\NC(=S)Nc2ccc(Br)cc2)c2cc(OC(F)(F)F)ccc21 | > 100
37 | Cc1ccc2c(c1)/C(=N/NC(=S)Nc1ccc(Br)cc1)C(=O)N2C | > 100
38 | CN1C(=O)/C(=N\NC(=S)NCc2ccccc2)c2cc(OC(F)(F)F)ccc21 | > 100
39 | Cc1ccc2c(c1)/C(=N/NC(=S)Nc1ccc(Br)cc1)C(=O)N2 | > 100
40 | O=C1/C(=N\NC(=S)NCc2ccccc2)c2cc(OC(F)(F)F)ccc2N1CN1CCOCC1 | > 100
41 | CCNC(=S)N/N=C1\C(=O)N(C)c2ccc(C)cc21 | > 100
42 | O=C1/C(=N\NC(=S)Nc2ccccc2)c2cc(OC(F)(F)F)ccc2N1CN1CCOCC1 | > 100
43 | C=CCNC(=S)N/N=C1\C(=O)N(C)c2ccc(OC(F)(F)F)cc21 | > 100
44 | O=C1Nc2ccc(OC(F)(F)F)cc2/C1=N/NC(=S)NCc1ccccc1 | > 100

Row | Compound | IC90 [µg/mL]
45 | CNC(=S)N/N=C1\C(=O)N(CN2CCOCC2)c2ccc(OC(F)(F)F)cc21 | > 100
46 | Cc1ccc(NC(=S)N/N=C2\C(=O)N(CN3CCOCC3)c3ccc(OC(F)(F)F)cc32)cc1 | > 100
47 | Cc1ccc2c(c1)/C(=N/NC(=S)NC1CCCCC1)C(=O)N2C | > 100
48 | CCCCNC(=S)N/N=C1\C(=O)N(CN2CCOCC2)c2ccc(OC(F)(F)F)cc21 | > 100
49 | Cc1ccc(NC(=S)N/N=C2\C(=O)N(C)c3ccc(C)cc32)cc1 | > 100
50 | CNC(=S)N/N=C1\C(=O)Nc2ccc(C)cc21 | > 100
51 | Cc1ccc2c(c1)/C(=N/NC(=S)NCc1ccccc1)C(=O)N2 | > 100
52 | CCNC(=S)N/N=C1\C(=O)N(CN2CCOCC2)c2ccc(OC(F)(F)F)cc21 | > 100
53 | CNC(=S)N/N=C1\C(=O)N(C)c2ccc(C)cc21 | > 100
54 | C=CCNC(=S)N/N=C1\C(=O)N(C)c2ccc(C)cc21 | > 100
55 | Cc1ccc2c(c1)/C(=N/NC(=S)Nc1ccccc1)C(=O)N2C | > 100
56 | CCNC(=S)N/N=C1\C(=O)Nc2ccc(C)cc21 | > 100
57 | Cc1ccc(NC(=S)N/N=C2\C(=O)Nc3ccc(OC(F)(F)F)cc32)cc1 | > 100
58 | Cc1ccc2c(c1)/C(=N/NC(=S)Nc1ccc(F)cc1)C(=O)N2C | > 100
59 | C=CCNC(=S)N/N=C1\C(=O)Nc2ccc(C)cc21 | > 100
60 | O=C1/C(=N\NC(=S)Nc2ccc([N+](=O)[O-])cc2)c2cc(OC(F)(F)F)ccc2N1CN1CCOCC1 | > 100
61 | Cc1ccc2c(c1)/C(=N/NC(=S)Nc1cccc(Br)c1)C(=O)N2 | 1.49 (≈ 3.83 µM)
62 | CNC(=S)N/N=C1\C(=O)Nc2ccc(OC(F)(F)F)cc21 | > 100
63 | O=C1Nc2ccc(OC(F)(F)F)cc2/C1=N/NC(=S)Nc1ccc([N+](=O)[O-])cc1 | > 100
64 | Cc1ccc2c(c1)/C(=N/NC(=S)Nc1cccc(Br)c1)C(=O)N2C | > 100
65 | CCNC(=S)N/N=C1\C(=O)N(C)c2ccc(OC(F)(F)F)cc21 | > 100
66 | Cc1ccc2c(c1)/C(=N/NC(=S)NC1CCCCC1)C(=O)N2 | 0.795 (≈ 2.51 µM)

Test system: not listed separately
Test: Selectivity index, ratio of IC50 for african green monkey Vero cells to IC90 for Mycobacterium tuberculosis H37Rv
Type: toxicity, cell-based
Settings: read-out: Selectivity Index
How it was run: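 SI = VERO cell IC50 / M. tuberculosis H37Rv MIC. VERO cells exposed 72 h at concentrations up to 10x the H37Rv MIC; viability by MTT (CellTiter 96); IC50 from dose-response curve fit. MIC from MABA against H37Rv in BACTEC 12B medium, 37 °C, 90% fluorescence reduction defining IC90.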

Row | Compound | selectivity ratio
67 | O=C1Nc2ccc(OC(F)(F)F)cc2/C1=N/NC(=S)Nc1ccc(Br)cc1 | 3.77
68 | O=C1/C(=N\NC(=S)Nc2ccc(Br)cc2)c2cc(OC(F)(F)F)ccc2N1CN1CCOCC1 | 2.46
69 | O=C1/C(=N\NC(=S)Nc2ccc(F)cc2)c2cc(OC(F)(F)F)ccc2N1CN1CCOCC1 | 0.784
70 | CCCCNC(=S)N/N=C1\C(=O)Nc2ccc(C)cc21 | 4.82
71 | Cc1ccc2c(c1)/C(=N/NC(=S)Nc1ccc(Cl)cc1)C(=O)N2 | 3.46
72 | O=C1/C(=N\NC(=S)NC2CCCCC2)c2cc(OC(F)(F)F)ccc2N1CN1CCOCC1 | 4.12
73 | Cc1ccc2c(c1)/C(=N/NC(=S)Nc1ccc(F)cc1)C(=O)N2 | < 0.123
74 | Cc1ccc2c(c1)/C(=N/NC(=S)Nc1ccccc1)C(=O)N2 | 0.742
75 | O=C1Nc2ccc(OC(F)(F)F)cc2/C1=N/NC(=S)Nc1ccc(Cl)cc1 | 4.2
76 | O=C1/C(=N\NC(=S)Nc2ccc(Cl)cc2)c2cc(OC(F)(F)F)ccc2N1CN1CCOCC1 | 3.19
77 | O=C1Nc2ccc(OC(F)(F)F)cc2/C1=N/NC(=S)Nc1ccc(F)cc1 | 1.64
78 | CO[C@H]1/C=C/O[C@@]2(C)Oc3c(C)c(O)c4c(O)c(c(/C=N/N5CCN(C)CC5)c(O)c4c3C2=O)NC(=O)/C(C)=C\C=C\[C@H](C)[C@H](O)[C@@H](C)[C@@H](O)[C@@H](C)[C@H](OC(C)=O)[C@@H]1C [RIFAMPIN] | > 800
79 | Cc1ccc2c(c1)/C(=N/NC(=S)Nc1cccc(Br)c1)C(=O)N2 | 0.473
80 | Cc1ccc2c(c1)/C(=N/NC(=S)NC1CCCCC1)C(=O)N2 | 1.98
